In ChEMBL document CHEMBL2346608, “New annelated thieno[2,3-e][1,2,3]triazolo[1,5-a]pyrimidines, with potent anticancer activity, designed through VLAK protocol” (2013):

Columns and labels:
Assay type in all cases: functional
DU-145 = assay: Antiproliferative activity against human DU145 cells after 48 hrs by sulforhodamine B assay; conditions: DU-145, 48 h; for TGI: read-out: pTGI (converted)
In short: (§1)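 Cells grown in RPMI 1640 with 5% FBS and 2 mM L-glutamine, plated at 5000–40,000 cells/well and preincubated 24 h at 37 °C, 5% CO2. Five drug concentrations (10-fold or ½-log dilutions from DMSO stocks) applied for 48 h. TCA-fixed (final 10% adherent, 16% suspension), SRB-stained, A515 read. Growth versus time-zero and control wells gave GI50, TGI, LC50.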

OVCAR-5 = assay: Antiproliferative activity against human OVCAR5 cells after 48 hrs by sulforhodamine B assay; conditions: OVCAR-5, 48 h; for TGI: read-out: pTGI (converted); in short: as §1
SK-MEL-28 = assay: Antiproliferative activity against human SK-MEL-28 cells after 48 hrs by sulforhodamine B assay; conditions: SK-MEL-28, 48 h; for TGI: read-out: pTGI (converted); in short: as §1
NCI/ADR-RES = assay: Antiproliferative activity against human NCI/ADR-RES cells after 48 hrs by sulforhodamine B assay; conditions: for TGI: read-out: pTGI (converted); in short: as §1
SF-295 = assay: Antiproliferative activity against human SF295 cells after 48 hrs by sulforhodamine B assay; conditions: SF-295, 48 h; for TGI: read-out: pTGI (converted); in short: as §1
OVCAR-3 = assay: Antiproliferative activity against human OVCAR3 cells after 48 hrs by sulforhodamine B assay; conditions: OVCAR-3, 48 h; for TGI: read-out: pTGI (converted); in short: as §1
SN12C = assay: Antiproliferative activity against human SN12C cells after 48 hrs by sulforhodamine B assay; conditions: for TGI: read-out: pTGI (converted); in short: as §1
PC-3 = assay: Antiproliferative activity against human PC3 cells after 48 hrs by sulforhodamine B assay; conditions: PC-3, 48 h; for TGI: read-out: pTGI (converted); in short: as §1
MOLT-4 = assay: Antiproliferative activity against human MOLT4 cells after 48 hrs by sulforhodamine B assay; conditions: MOLT-4, 48 h; in short: as §1
COLO 205 = assay: Antiproliferative activity against human COLO205 cells after 48 hrs by sulforhodamine B assay; conditions: COLO 205, 48 h; for TGI: read-out: pTGI (converted); in short: as §1
NCI-H522 = assay: Antiproliferative activity against human NCI-H522 cells after 48 hrs by sulforhodamine B assay; conditions: NCI-H522, 48 h; for TGI: read-out: pTGI (converted); in short: as §1
Malme-3M = assay: Antiproliferative activity against human MALME-3M cells after 48 hrs by sulforhodamine B assay; conditions: for TGI: read-out: pTGI (converted); in short: as §1
UO-31 = assay: Antiproliferative activity against human UO31 cells after 48 hrs by sulforhodamine B assay; conditions: UO-31, 48 h; for TGI: read-out: pTGI (converted)
In short: (§2)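 Cells in RPMI 1640 with 5% FBS and 2 mM L-glutamine were seeded at 5000–40,000/well according to doubling time and preincubated 24 h at 37 °C in 5% CO2. Time-zero plates were TCA-fixed when drug was added. Five 10-fold or ½-log dilutions from DMSO stocks were added for 48 h. After SRB staining, A515 was read and GI50 derived from [(Ti−Tz)/(C−Tz)]×100 = 50.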

KM12 = assay: Antiproliferative activity against human KM12 cells after 48 hrs by sulforhodamine B assay; conditions: KM12, 48 h; for TGI: read-out: pTGI (converted); in short: as §1
HOP-62 = assay: Antiproliferative activity against human HOP62 cells after 48 hrs by sulforhodamine B assay; conditions: HOP-62, 48 h; for TGI: read-out: pTGI (converted); in short: as §1
U-251 = assay: Antiproliferative activity against human U251 cells after 48 hrs by sulforhodamine B assay; conditions: U-251, 48 h; for TGI: read-out: pTGI (converted); in short: as §2
NCI-H322M = assay: Antiproliferative activity against human NCI-H322M cells after 48 hrs by sulforhodamine B assay; conditions: for TGI: read-out: pTGI (converted); in short: as §1
A549 = assay: Antiproliferative activity against human A549 cells after 48 hrs by sulforhodamine B assay; conditions: A549, 48 h; for TGI: read-out: pTGI (converted); in short: as §1
SNB-75 = assay: Antiproliferative activity against human SNB75 cells after 48 hrs by sulforhodamine B assay; conditions: SNB-75, 48 h; for TGI: read-out: pTGI (converted); in short: as §2
SW-620 = assay: Antiproliferative activity against human SW620 cells after 48 hrs by sulforhodamine B assay; conditions: SW-620, 48 h; in short: as §2
LOX IMVI = assay: Antiproliferative activity against human LOXIMVI cells after 48 hrs by sulforhodamine B assay; conditions: for CC50: read-out: pLC50 (the source's name) (converted); for TGI: read-out: pTGI (converted); in short: as §1
A498 = assay: Antiproliferative activity against human A498 cells after 48 hrs by sulforhodamine B assay; conditions: A498, 48 h; for TGI: read-out: pTGI (converted); in short: as §1
T47D = assay: Antiproliferative activity against human T47D cells after 48 hrs by sulforhodamine B assay; conditions: for TGI: read-out: pTGI (converted); in short: as §2
MCF7 = assay: Antiproliferative activity against human MCF7 cells after 48 hrs by sulforhodamine B assay; conditions: MCF7, 48 h; for TGI: read-out: pTGI (converted); in short: as §1
SF-539 = assay: Antiproliferative activity against human SF539 cells after 48 hrs by sulforhodamine B assay; conditions: SF-539, 48 h; for TGI: read-out: pTGI (converted); in short: as §1
[1] = Antiproliferative activity against human HCC2998 cells after 48 hrs by sulforhodamine B assay; conditions: HCC 2998, 48 h; for TGI: read-out: pTGI (converted); in short: as §1
UACC-257 = assay: Antiproliferative activity against human UACC257 cells after 48 hrs by sulforhodamine B assay; conditions: UACC-257, 48 h; for TGI: read-out: pTGI (converted); in short: as §2
HCT-15 = assay: Antiproliferative activity against human HCT15 cells after 48 hrs by sulforhodamine B assay; conditions: HCT-15, 48 h; for TGI: read-out: pTGI (converted); in short: as §1
HOP-92 = assay: Antiproliferative activity against human HOP92 cells after 48 hrs by sulforhodamine B assay; conditions: HOP-92, 48 h; for CC50: read-out: pLC50 (the source's name) (converted); in short: as §1

## O=C(CCCn1c(=O)c2sc3ccccc3c2n2nnc(-c3ccccc3)c12)NCCc1c[nH]cn1
DU-145
  GI50: 1.55 µM
  LC50: 5.75 µM
  TGI: 2.95 µM
OVCAR-5
  GI50: 1.2 µM
  TGI: 2.75 µM
SK-MEL-28
  GI50: 1.74 µM
  LC50: 5.89 µM
  TGI: 3.24 µM
NCI/ADR-RES
  GI50: 3.24 µM
  LC50: > 100 µM
  TGI: > 100 µM
SF-295
  GI50: 1.7 µM
  TGI: 3.63 µM
OVCAR-3
  GI50: 1.51 µM
  LC50: 6.61 µM
  TGI: 3.16 µM
SN12C
  GI50: 0.269 µM
  LC50: 5.13 µM
  TGI: 1.86 µM
PC-3
  LC50: > 100 µM
  TGI: > 100 µM
MOLT-4
  GI50: 1.17 µM
COLO 205
  GI50: 1.1 µM
  LC50: > 100 µM
  TGI: 4.79 µM
NCI-H522
  GI50: 1.05 µM
  LC50: 81.3 µM
  TGI: 11.7 µM
Malme-3M
  GI50: 2.51 µM
  LC50: > 100 µM
  TGI: 5.5 µM
UO-31
  GI50: 1.91 µM
  TGI: 3.72 µM
KM12
  GI50: 1.15 µM
  TGI: 2.82 µM
HOP-62
  GI50: 2.29 µM
  LC50: > 100 µM
  TGI: 5.25 µM
U-251
  GI50: 1.05 µM
  LC50: 4.68 µM
  TGI: 2.24 µM
NCI-H322M
  GI50: 2.24 µM
  LC50: 21.4 µM
  TGI: 5.5 µM
A549
  GI50: 2.09 µM
  TGI: 4.57 µM
SNB-75
  GI50: 1.86 µM
  LC50 (concentration killing 50% of starting cells): 8.71 µM
  TGI: 4.07 µM
SW-620
  GI50: 0.407 µM
LOX IMVI
  GI50: 1.58 µM
  CC50: 5.37 µM
  TGI: 2.95 µM
A498
  GI50: 1.55 µM
  LC50: 5.75 µM
  TGI: 3.02 µM
T47D
  GI50: 1.41 µM
  LC50: > 100 µM
  TGI: 4.47 µM
MCF7
  GI50: 1.45 µM
  LC50: 6.46 µM
  TGI: 3.09 µM
SF-539
  GI50: 0.661 µM
  LC50: 5.75 µM
  TGI: 2.19 µM
[1]
  GI50: 1.78 µM
  LC50: 9.77 µM
  TGI: 4.17 µM
UACC-257
  GI50: 2.04 µM
  LC50: > 100 µM
  TGI: 4.57 µM
HCT-15
  GI50: 1.26 µM
  LC50: 5.01 µM
  TGI: 2.51 µM
HOP-92
  GI50: 1.86 µM
  CC50: > 100 µM

## O=C(CCCn1c(=O)c2sc3ncccc3c2n2nnc(-c3ccccc3)c12)NCCc1c[nH]cn1
DU-145
  GI50: 2.75 µM
  LC50: 61.7 µM
  TGI: 19.5 µM
OVCAR-5
  GI50: 11.5 µM
  LC50: 93.3 µM
  TGI: 32.4 µM
SK-MEL-28
  GI50: 17 µM
  LC50: 72.4 µM
  TGI: 34.7 µM
NCI/ADR-RES
  GI50: 33.9 µM
  LC50: > 100 µM
  TGI: > 100 µM
SF-295
  GI50: 1.74 µM
  LC50: 53.7 µM
  TGI: 16.2 µM
OVCAR-3
  GI50: 11 µM
  LC50: 50.1 µM
  TGI: 23.4 µM
SN12C
  GI50: 0.331 µM
  LC50: 41.7 µM
  TGI: 13.5 µM
PC-3
  GI50: 11 µM
  LC50: > 100 µM
  TGI: > 100 µM
MOLT-4
  GI50: 2.24 µM
  LC50: > 100 µM
MOLT-4; read-out: pTGI (converted)
  TGI: 24 µM
COLO 205
  GI50: 6.31 µM
  LC50: 58.9 µM
  TGI: 23.4 µM
NCI-H522
  GI50: 2.95 µM
  LC50: 60.3 µM
  TGI: 22.9 µM
Malme-3M
  GI50: 18.2 µM
  LC50: 75.9 µM
  TGI: 37.2 µM
UO-31
  GI50: 11.7 µM
  LC50: 60.3 µM
  TGI: 26.9 µM
KM12
  GI50: 1.91 µM
  LC50: 83.2 µM
  TGI: 24 µM
HOP-62
  GI50: 16.6 µM
  LC50: 61.7 µM
  TGI: 31.6 µM
U-251
  GI50: 1.29 µM
  LC50: 45.7 µM
  TGI: 14.8 µM
NCI-H322M
  GI50: 14.8 µM
  LC50: 89.1 µM
  TGI: 36.3 µM
A549
  GI50: 8.71 µM
  LC50: > 100 µM
  TGI: 34.7 µM
SNB-75
  GI50: 15.1 µM
  LC50 (concentration killing 50% of starting cells): 55 µM
  TGI: 28.8 µM
SW-620
  GI50: 0.331 µM
  LC50: 61.7 µM
SW-620; read-out: pTGI (converted)
  TGI: 14.5 µM
LOX IMVI
  GI50: 12.3 µM
  CC50: 57.5 µM
  TGI: 26.3 µM
A498
  GI50: 6.76 µM
  LC50: 53.7 µM
  TGI: 22.4 µM
T47D
  GI50: 1.86 µM
  LC50: 64.6 µM
  TGI: 21.4 µM
MCF7
  GI50: 17.8 µM
  LC50: > 100 µM
  TGI: > 100 µM
SF-539
  GI50: 0.316 µM
  LC50: 53.7 µM
  TGI: 14.8 µM
[1]
  GI50: 2.04 µM
  LC50: > 100 µM
  TGI: 30.2 µM
UACC-257
  GI50: 18.2 µM
  LC50: 69.2 µM
  TGI: 35.5 µM
HCT-15
  GI50: 5.75 µM
  LC50: > 100 µM
  TGI: > 100 µM
HOP-92
  GI50: 17 µM
  CC50: 91.2 µM
HOP-92; read-out: pTGI (converted)
  TGI: 39.8 µM
